Hits are enriched below; roughly 2.9% of the tested compounds scored in any of these assays.
MIN6 prolif-1: induces beta-cell replication in MIN6 cells. MIN6 cells proliferation, ATPlite luminescence, 48 h; cells starved in 0.2% serum; 100% = growth in 10% serum. 0.29% of 330,000 active. proliferation, % at 10 µM;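 active = compounds whose signal lies at least 3.5 SD above the mean of all wells on their plate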;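 note: 0% = DMSO-treated cells in low-serum medium and 100% = 10% serum control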
TAG inh: triacylglycerol accumulation inhibition; inhibition, % at 12.5 µM; H9c2 cells, Nile Red lipid (TAG) fluorescence; cells loaded with 200 µM oleic acid; AID 651582; 0.66% of 230,000 active;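 active = pattern-corrected inhibition of lipid staining of at least 50% with the nuclear-stain viability signal not falling by more than 50%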;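 note: 0% = DMSO wells and 100% = triacsin C control wells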
NR1D1 modulator: Rev-erb alpha (human) modulation | P20393 | Rev-erbα–FITC-DNA binding, fluorescence polarization, 90 min | activity, % at 10 µM | 0.79% of 370,000 active;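 active = activity above about 14%, limit read from the data; passing the limit was not always enough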;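 note: 0% = DMSO wells with 35 nM protein and 100% = DMSO wells with 750 nM protein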
Target sequence (P20393 whole entry, looked up): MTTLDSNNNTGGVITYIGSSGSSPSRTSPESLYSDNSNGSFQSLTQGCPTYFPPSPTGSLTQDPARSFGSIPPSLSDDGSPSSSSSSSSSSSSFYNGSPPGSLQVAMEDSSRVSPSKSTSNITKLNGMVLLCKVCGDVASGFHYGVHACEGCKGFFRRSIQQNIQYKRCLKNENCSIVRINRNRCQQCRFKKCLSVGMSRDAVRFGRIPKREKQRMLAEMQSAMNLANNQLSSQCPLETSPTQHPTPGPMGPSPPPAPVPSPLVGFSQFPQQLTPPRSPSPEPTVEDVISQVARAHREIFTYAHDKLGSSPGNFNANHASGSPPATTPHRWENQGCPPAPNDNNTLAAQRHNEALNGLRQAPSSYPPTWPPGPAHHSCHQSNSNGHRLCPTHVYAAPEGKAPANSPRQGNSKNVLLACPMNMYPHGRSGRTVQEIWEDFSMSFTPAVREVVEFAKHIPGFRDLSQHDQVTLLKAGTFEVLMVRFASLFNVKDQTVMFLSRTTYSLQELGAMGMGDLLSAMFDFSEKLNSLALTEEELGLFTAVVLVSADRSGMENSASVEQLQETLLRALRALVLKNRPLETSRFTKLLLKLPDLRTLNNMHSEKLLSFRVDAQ
T cruzi repl: blocks replication of Trypanosoma cruzi. T. cruzi beta-gal in NIH3T3, luminescence, 90 h. inhibition, % (no concentration beside the values). 1.4% of 300,000 active. AID 1885;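 active = mean inhibition across valid replicates above about 55%, limit read from the data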;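 note: signal also drops with host cell toxicity which is not excluded here; 0% = plate median of DMSO wells and 100% = zero luminescence signal; higher percent means less beta-gal luminescence so fewer parasites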
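compound dosing = single 50 nL compound addition per well in DMSO | material = NIH/3T3 host cells with β-galactosidase reporter T. cruzi | input = 5,000 host fibroblasts per well | timing = ≥90 h infection period, 3 h prior cell attachment | read-out basis = percent inhibition of parasite-derived β-gal signal | detection = GalScreen β-gal luminescence, detergent lysis, 60 min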
PG9 Ab binder: PG9 antibody binding by small molecule. TR-FRET gp120-PG9 antibody binding. AID 624416. 0.43% of 360,000 active. inhibition, % at 6.7 µM; in the data active = inhibition above about 8.5%
hiPSC survival: enhancers of human iPSC single-cell survival | hiPSC single-cell survival, ATPlite luminescence; 100% = ROCK inhibitor wells, 0% = DMSO | survival enhancement, % at 20 µM | 0.044% of 360,000 active; in the data active = survival enhancement above about 18%;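 note: cells exposed to compounds for 16 hours before the ATP read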
MIN6 prolif-2: confirmation of inducers of beta-cell replication in MIN6 cells; shares compounds with MIN6 prolif-1; MIN6 beta-cell proliferation, ATPlite luminescence, 48 h; cells kept in 0.2% serum; scaled between 0.2% and 10% serum; proliferation increase, % at 50 µM; 920 tested, under 10 active; AID 463095;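 active = proliferation increase above 40% at any of the four tested concentrations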
Starred values were filed as active, the others as inactive.

Results for CC(=O)NCCCc1nc2ccccc2n1Cc1cc(C)ccc1C ?
MIN6 prolif-1: -1.2; NR1D1 modulator: 3.1; T cruzi repl: 16.5; PG9 Ab binder: 2.5; hiPSC survival: 1.5

What do the screens show for `CC(NC(=O)OC(C)(C)C)C(=O)Oc1cc2oc(=O)cc(-c3ccccc3)c2cc1Cl` (centres undefined)?
MIN6 prolif-1: 5.9*; T cruzi repl: 1.1; hiPSC survival: 1.6; MIN6 prolif-2: -6.2

How did Cc1cc(C(=O)CSc2nncs2)c(C)n1Cc1ccco1 do in these assays?
MIN6 prolif-1: -4.3; TAG inh: -15.3; NR1D1 modulator: 1.0; T cruzi repl: -8.5; PG9 Ab binder: 0.8; hiPSC survival: -0.1

What do the screens show for `CC1CCCC(NC(=O)C2c3ccccc3C(=O)N2Cc2cccs2)C1C` (centres undefined)?
MIN6 prolif-1: 0.0*; NR1D1 modulator: 7.3; T cruzi repl: 1.7; PG9 Ab binder: -1.6; hiPSC survival: -0.4; MIN6 prolif-2: -6.3

Results for COc1cc(/C=C(\C#N)C(=O)Nc2ccc(SC(F)F)cc2)cc(OC)c1OC ?
MIN6 prolif-1: -2.1; NR1D1 modulator: -2.4; T cruzi repl: -7.4; PG9 Ab binder: -1.1; hiPSC survival: -3.2

What do the screens show for `CC(c1ccon1)N(C)Cc1c(C(=O)N(C)Cc2ccccc2)nc2ccccn12` (centres undefined)?
MIN6 prolif-1: 5.7; TAG inh: 1.3; NR1D1 modulator: -0.9; T cruzi repl: 10.2; PG9 Ab binder: -2.3; hiPSC survival: -2.0

How did Cc1nc(N)c(C#N)c(-c2cccnc2)c1C do in these assays?
MIN6 prolif-1: 9.6*; TAG inh: -9.7; T cruzi repl: -11.2; PG9 Ab binder: -1.3; hiPSC survival: 6.2; MIN6 prolif-2: 9.5

What do the screens show for `S=c1[nH]nc(-c2ccncc2)n1/N=C/C=C/c1ccccc1`?
MIN6 prolif-1: 1.3; TAG inh: -1.2; NR1D1 modulator: -0.3; T cruzi repl: 3.4; PG9 Ab binder: -1.3; hiPSC survival: -0.3

Results for CCN1CN(CCc2ccccc2)CNC1=S ?
MIN6 prolif-1: 9.3*; NR1D1 modulator: 2.5; T cruzi repl: -11.6; PG9 Ab binder: 1.6; hiPSC survival: 0.6; MIN6 prolif-2: -2.7

How did CCN(CC)S(=O)(=O)c1ccc(N2CCN(C)CC2)c(NC(=O)CSCC(=O)Nc2cccc(C)c2)c1 do in these assays?
MIN6 prolif-1: 1.4; TAG inh: -8.5; NR1D1 modulator: 0.6; T cruzi repl: 37.7; PG9 Ab binder: -0.1; hiPSC survival: -0.5

Results for CC1(C(=O)NS(=O)(=O)c2ccc(F)cc2F)CCN1C(=O)Cc1ccccc1Cl (centres undefined) ?
TAG inh: 1.7; NR1D1 modulator: 3.3; PG9 Ab binder: 0.4; hiPSC survival: -2.2

Results for CC(C)C[C@H]1CN(CCCC[C@H]2CNC(=O)C(=O)N2CC2CCCCC2)C(=O)C(=O)N1CCc1ccc(O)cc1 ?
NR1D1 modulator: 3.3; PG9 Ab binder: 0.8; hiPSC survival: -0.4

How did NCCCCCc1cn(CC(=O)NCCCCCCCCCCC(=O)N2CCNCC2)nn1 do in these assays?
MIN6 prolif-1: 2.3; TAG inh: 5.6; NR1D1 modulator: 0.4; PG9 Ab binder: 1.7; hiPSC survival: -0.1

Results for O=C(N/N=C/c1cc([N+](=O)[O-])cc([N+](=O)[O-])c1O)/C(=C\c1cccs1)NC(=O)c1ccccc1 ?
MIN6 prolif-1: 0.0*; NR1D1 modulator: 3.3; T cruzi repl: -9.5; PG9 Ab binder: -0.2; hiPSC survival: -1.5; MIN6 prolif-2: -3.6

How did O=C(NNC(=S)NC(=O)c1ccccc1Cl)c1cccc([N+](=O)[O-])c1 do in these assays?
MIN6 prolif-1: -2.5; NR1D1 modulator: 2.1; T cruzi repl: -3.1; PG9 Ab binder: -1.7; hiPSC survival: 0.1

What do the screens show for `COc1ccc(NC(=O)CN(C)C(=O)CN2C(=O)NC3(CCCC3)C2=O)cc1`?
MIN6 prolif-1: 16.1*; TAG inh: 7.9; NR1D1 modulator: 0.3; T cruzi repl: -3.1; PG9 Ab binder: -3.3; hiPSC survival: 0.2; MIN6 prolif-2: -2.3

Compound activity (PubChem BioAssay)
